# Published values collected from several papers.
# Each line is one published result; the experiments were not run side by side.
# Sample: plasma
# Route: intravenous
Structure (SMILES),system,setting,Vd
C[C@H]1CN(c2ccc(C3CCC(=O)NC3=O)cc2F)CCN1CC12CCC(NS(=O)(=O)c3ccc(Nc4ncc(C(F)(F)F)c(N5CCC[C@](C)(O)C5)n4)c(F)c3)(CC1)CO2 (stereo partly shown),rat,2 mg/kg,4 L/kg
[2H]c1cc(C)c(NC(=O)c2cnc(Nc3cc(N4CC[C@H](O)C4)nc(C)n3)s2)c(Cl)c1,male Sprague-Dawley rat,1 mg/kg,1.1 L/kg
C=CCn1c(=O)c2cnc(Nc3ccc(N4CCN(C)CC4)cc3)nc2n1-c1ccc2c(n1)[C@@](O)(CC)CC2,rat,3 mg/kg,2.8 L/kg
COc1ccc(N(Cc2csc(-c3ccccc3)n2)C(=O)CCCCCC(=O)NO)cc1,female Sprague-Dawley rat,5 mg/kg,441 L/kg
CCONC(=O)N1CCC[C@H](C(=O)NCc2nc(-c3ccc(C#N)cc3)cs2)C1,male Sprague-Dawley rat,1 mg/kg,0.45 L/kg
Cc1nc(Nc2ncc(C(=O)Nc3c(C)cccc3Cl)s2)cc(N2CC[C@H](O)C2)n1,male Sprague-Dawley rat,1 mg/kg,0.9 L/kg
C[C@]1(O)CCCN(c2nc(Nc3ccc(S(=O)(=O)N[C@@H]4CCN(CC5CCN(c6ccc(C7CCC(=O)NC7=O)cc6F)CC5)C[C@H]4F)cc3F)ncc2C(F)(F)F)C1 (stereo partly shown),rat,2 mg/kg,5 L/kg
COc1ccc(-c2coc3cc(O)cc(O)c3c2=O)cc1,rat,2 mg/kg,0.81 L/kg
NCCOCC(=O)N1CCC[C@H](C(=O)NCc2nc(-c3ccc(C(F)(F)F)cc3)cs2)C1,male Sprague-Dawley rat,1 mg/kg,3.2 L/kg
Cn1c(=O)c2[nH]cnc2n(C)c1=O,male Sprague-Dawley rat,22.5 mg/kg,1.52 L/kg
[2H]c1cc(C)c(NC(=O)c2cnc(Nc3cc(N4CCC(O)CC4)nc(C)n3)s2)c(Cl)c1,male Sprague-Dawley rat,1 mg/kg,4.8 L/kg
Cc1cc(S(=O)(=O)N[C@H]2CC[C@H](N3CCN(CC4CCN(c5cccc6c5n(C)c(=O)n6C5CCC(=O)NC5=O)CC4)CC3)CC2)ccc1Nc1ncc(C(F)(F)F)c(N2CCC[C@](C)(O)C2)n1 (stereo partly shown),rat,2 mg/kg,10 L/kg
Cc1nc(Nc2ncc(C(=O)Nc3c(C)cccc3Cl)s2)cc(N2CC[C@H](N)C2)n1,male Sprague-Dawley rat,1 mg/kg,16.4 L/kg
Cc1cc(S(=O)(=O)N[C@H]2CC[C@H](CN3CCN(c4ccc(C5CCC(=O)NC5=O)c(Cl)c4)CC3)CC2)ccc1Nc1ncc(C(F)(F)F)c(N2CCC[C@](C)(O)C2)n1 (stereo partly shown),rat,2 mg/kg,3 L/kg
CCOCC(=O)N1CCC[C@H](C(=O)NCc2nc(-c3ccc(C#N)nc3)cs2)C1,male Sprague-Dawley rat,1 mg/kg,0.43 L/kg
Cc1nc(Nc2ncc(C(=O)Nc3c(C)cccc3Cl)s2)cc(N2CCN(CCO)CC2)n1,male Sprague-Dawley rat,1 mg/kg,2.8 L/kg
